Compound activity from PubChem.
Rows were chosen to be rich in hits. Some 4.1% of all compounds tested hit in one or more screens of this group.
KCNQ1 block: inhibitors of human KCNQ1 potassium channel; P51787; CHO-K1 KCNQ1, FluxOR thallium flux fluorescence; stronger effect = higher value; B-score at 10 µM; 310,000 compounds, 1.3% hits; AID 2642;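 active means compounds whose thallium flux B-score, printed positive for inhibition, exceeds three library SD while starting fluorescence stays within three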;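 further: channel opened by potassium depolarization with thallium stimulus after 20 min compound exposure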
Target sequence (P51787 whole entry, looked up): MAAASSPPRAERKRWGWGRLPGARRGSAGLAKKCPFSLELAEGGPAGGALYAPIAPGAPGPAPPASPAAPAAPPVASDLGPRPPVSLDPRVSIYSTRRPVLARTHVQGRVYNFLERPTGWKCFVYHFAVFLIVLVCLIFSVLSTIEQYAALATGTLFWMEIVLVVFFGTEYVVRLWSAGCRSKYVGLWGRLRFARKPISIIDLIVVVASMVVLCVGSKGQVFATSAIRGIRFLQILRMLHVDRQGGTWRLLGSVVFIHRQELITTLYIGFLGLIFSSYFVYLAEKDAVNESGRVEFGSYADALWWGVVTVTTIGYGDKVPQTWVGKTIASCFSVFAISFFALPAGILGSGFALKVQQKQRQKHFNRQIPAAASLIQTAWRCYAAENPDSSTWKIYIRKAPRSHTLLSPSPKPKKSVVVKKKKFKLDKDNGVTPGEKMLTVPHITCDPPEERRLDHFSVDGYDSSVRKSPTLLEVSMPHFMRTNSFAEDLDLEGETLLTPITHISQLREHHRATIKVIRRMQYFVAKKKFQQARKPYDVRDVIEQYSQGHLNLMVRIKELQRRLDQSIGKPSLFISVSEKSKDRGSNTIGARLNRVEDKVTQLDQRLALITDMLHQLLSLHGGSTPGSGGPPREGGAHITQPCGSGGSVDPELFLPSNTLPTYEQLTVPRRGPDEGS
KCNQ1 act: human KCNQ1 channel potentiation or activation | 310,000 compounds, 0.35% hits | B-score at 10 µM | CHO-K1 KCNQ1, thallium flux FluxOR fluorescence; stronger effect = higher value | P51787 | AID 2648;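 active means fluorescence ratio B-score, a plate-corrected score, at least three library SD, with initial intensity B-score within 5 SD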
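Assay system: CHO-K1 cells stably expressing KCNQ1. Medium: assay buffer for compound exposure, DMSO matched across wells. Timing: 37 °C overnight plating, 90-min dark dye load, 20-min compound pretreatment. Signal: kinetic FluxOR fluorescence, 10 s baseline plus 110 s post-stimulus.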
Cl transport mod: modulates chloride dependent transport by human KCC2. 190,000 compounds, 2.2% hits. KCC2 cells, thallium flux FluoZin-2 fluorescence. B-score of Tl+ flux slope (higher = more flux/activation; lower = inhibition) at 10 µM. AID 1456. Q9H2X9;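 active means thallium flux slope and its plate-corrected score both differing from the plate sample mean at a set confidence after two filtering rounds, in either direction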;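 further: slope of fluorescence scaled to starting intensity during 10 to 20 s after thallium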
KCNK9 block: human KCNK9 channel inhibition | HEK293 KCNK9, FluxOR thallium flux fluorescence; stronger effect = lower value | B-score at 10 µM | 310,000 compounds, 1.2% hits | AID 488922;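 active means ratio B-score over 3 SD below the library mean, with starting fluorescence within 5 SD of its mean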;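 further: negative B-score means less thallium flux so channel inhibition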
KCNK3 block: human KCNK3 channel inhibition, primary screen; O14649; CHO-KCNK3 thallium flux, FluxOR fluorescence; stronger effect = lower value; B-score at 10 µM; 340,000 compounds, 0.84% hits; AID 602410;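 active means B-score under library mean minus 4 SD, starting fluorescence ratio at most library mean plus 5 SD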;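 further: more negative B-score means stronger inhibition of thallium flux through KCNK3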
hERG rescue: hERG (human) protection from proarrhythmic block. Q12809. CHO-hERG, FluxOR thallium flux, dofetilide IC70 present. activation (rescue from dofetilide block), less the hit threshold, % at 10 µM. 310,000 compounds, 0.51% hits;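 active means activation above the mean of controls blocked by dofetilide plus 5 SD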;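 further: thallium influx through hERG after potassium depolarization seen as dye fluorescence rise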
KCC2 sec1: confirmation of human KCC2 transport modulators. normalised thallium flux (F/F0 slope) at 10 µM. 3,700 compounds, 15% hits. AID 1713. HEK293-KCC2, thallium flux, FluoZin2 fluorescence; stronger effect = higher value. shares compounds with Cl transport mod;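 active means thallium flux slope above the same plate's solvent-only control mean plus 3 SD; inconclusive means the two replicate wells disagree; inactive means no significant difference from solvent-only control wells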
KCC2 bumet counter: thallium flux persisting under bumetanide in KCC2 cells, counter-screen secondary assay; shares compounds with Cl transport mod; HEK293-KCC2 + bumetanide/ouabain, thallium flux FluoZin2; stronger effect = higher value; normalized thallium flux at 10 µM; 3,700 compounds, 49% hits; AID 1714;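 active means thallium entry rate above the same plate's blocked-transporter control wells by more than 3 SD; inconclusive means the two repeat wells disagree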;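 further: raw slope of fluorescence over initial fluorescence between 10 and 20 s after thallium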
KCC2 sec2: confirmation of human KCC2 transport modulators | 3,700 compounds, 23% hits | shares compounds with Cl transport mod | normalized thallium flux at 10 µM | HEK293-KCC2, thallium flux FluoZin2 fluorescence; actives lie on both sides; F/F0 rise rate, 10–20 s post-thallium;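 active means thallium flux slope more than 3 SD above or below the plate's solvent-only control mean, mostly below; inconclusive means the two repeat wells disagreed; inactive means no significant shift from solvent-only controls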;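 further: raw slope with 0.1% DMSO as baseline and bumetanide as block control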
HEK293 Tl flux: counter-screen for KCC2 modulators: effect in parental HEK293 cells; shares compounds with Cl transport mod; thallium flux FluoZin2, ouabain; baseline-ratio fluorescence slope, 10–20 s after thallium; thallium flux rate (normalised fluorescence) at 10 µM; 3,700 compounds, 46% hits; AID 1716;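 active means thallium flux rate significantly above the same plate's solvent-only control wells, beyond their mean plus 3 SD; inconclusive means the two replicate wells gave conflicting results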
KCC2 retest ouab: modulates human KCC2 on retest with ouabain | shares compounds with Cl transport mod | HEK293-KCC2, thallium flux FluoZin2 fluorescence; bidirectional: low = inhibitor, high = activator | raw Tl+ flux slope (below DMSO = inhibition, above = activation) at 10 µM | 3,700 compounds, 48% hits;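 active means thallium flux slope beyond 3 SD from same-plate DMSO control mean in most replicates, usually higher, sometimes lower; inconclusive means repeat tests gave conflicting results; inactive means no significant difference from controls in most replicates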;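 further: slope of initial-normalized fluorescence between seconds 10 and 20 after thallium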
HEK293 Tl flux2: parental HEK flux effect, counter-screen 2. thallium flux slope at 10 µM. HEK293 parental, thallium flux FluoZin-2 fluorescence slope. shares compounds with Cl transport mod. 3,700 compounds, 33% hits;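 active means thallium flux slope above the same plate's solvent-control mean plus 3 SD in both duplicate wells; inconclusive means duplicate wells that disagreed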;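 further: run without ouabain in cells lacking the KCC2 cotransporter; slope of fluorescence scaled to its starting value between 10 and 20 s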
Starred values were filed as active, the others as inactive; i = inactive; ? = inconclusive; nt = no result given; ! = not confirmed by another sample.

SMILES | KCNQ1 block | KCNQ1 act | Cl transport mod | KCNK9 block | KCNK3 block | hERG rescue | KCC2 sec1 | KCC2 bumet counter | KCC2 sec2 | HEK293 Tl flux | KCC2 retest ouab | HEK293 Tl flux2
CN(Cc1ccccc1)C(=O)COC(=O)c1ccc(Cl)c(N)c1 | i | i | -3.9* | i | i | -6 | 0.0073 | 0.0057 | 0.037 | 0.004 | 0.016* | 0.01
O=C(NNC(=S)NC(=O)c1ccco1)c1ccc(F)cc1 | i | i | 60* | i | i | -8 | 0.026* | 0.063* | ? | 0.035* | 0.043* | 0.019*
O=C(Nc1ccc(S(=O)(=O)NCc2ccccc2)cc1)c1ccccc1[N+](=O)[O-] | i | i | -6.6* | i | i | -2 | 0.0058 | 0.0052 | 0.025* | 0.0081 | ? | 0.011
Cn1cc(Cl)c(C(=O)OCC(=O)Nc2ccc(S(N)(=O)=O)cc2)n1 | i | i | nt | i | i | -8 | nt | nt | nt | nt | nt | nt
N#Cc1ccc(C23CC4(C2)[C@H](CN(Cc2ccc(-c5ccccc5)cc2)[C@@H]4c2ccccc2)C3c2ccccc2)cc1 (stereo not given in full) | i | i | 3.7* | i | i | -12 | 0.015 | 0.0049 | 0.026 | 0.0075 | 0.016 | 0.01
Fc1ccccc1NC(=S)Nc1ccc(Br)cc1 | i | i | 1.2 | i | i | -15 | nt | nt | nt | nt | nt | nt
CCOc1ccc(-c2nc(C#N)c(N3CCOCC3)o2)cc1 | i | i | nt | i | i | -3 | nt | nt | nt | nt | nt | nt
O=C(c1ccc2c(=O)n(C3CCCC3)c(=S)[nH]c2c1)N1CCN(C2CCCCC2)CC1 | i | i | 8.3* | i | i | -12 | 0.0063 | 0.0098* | 0.029 | 0.015* | 0.021 | 0.013*
Cc1ccccc1S(=O)(=O)NCC1CCCO1 (stereo not given) | i | i | nt | i | i | -4 | nt | nt | nt | nt | nt | nt
CC(=O)NCCOC(=O)Nc1ccncc1 | i | i | 1.6 | i | i | -8 | nt | nt | nt | nt | nt | nt
CCOC(=O)c1ccc[n+](CC(=O)c2ccc(NC(=O)c3ccccc3)cc2)c1 | i | i | nt | i | i | -4 | nt | nt | nt | nt | nt | nt
CC1(C)CC(=O)C2=C(C1)N(c1ccccc1)C(N)=C(C#N)C2c1ccccc1 (stereo not given) | i | i | 0.0057 | i | i | -14 | nt | nt | nt | nt | nt | nt
COc1ccc(N2CCN(Cc3cc4c(cc3O)CCC4)CC2)cc1 | i | i | -0.36 | i | i | -16 | nt | nt | nt | nt | nt | nt
O=C(O)c1ccc(CSc2nnc(COc3ccc(Cl)cc3Cl)o2)cc1 | i | i | -3.1* | i | i | -6 | 0.0061 | ? | 0.027 | 0.0067 | 0.017 | 0.0095
CC1=CC(=O)C(C(C)=Nc2cccc(Cl)c2)C(=O)O1 (stereo not given) | nt | nt | nt | nt | i | nt | nt | nt | nt | nt | nt | nt
CS(=O)(=O)N(CC(O)CON=C1c2ccccc2-c2ccccc21)c1ccc(F)cc1 (stereo not given) | i | i | nt | i | i | -8 | 0.006 | 0.0046 | 0.031 | ? | 0.019 | 0.01
Cn1cc(CN2CCCC(C(=O)Nc3ccc(-c4cccc(F)c4)cc3)C2)cn1 (stereo not given) | i | i | nt | i | i | -16 | nt | nt | nt | nt | nt | nt
Cn1c(=O)c2c(n3cnnc13)-c1ccccc1CC21CCCC1 | i | i | 1.5 | i | i | -6 | nt | nt | nt | nt | nt | nt
Cc1ccc(NC(=O)C(=O)NNC(=O)c2ccccc2C)cc1Cl | i | 41* | 46* | i | i | 46* | 0.048* | 0.11* | 0.052* | ? | 0.087* | 0.043*
O=C(NCc1ccco1)c1ccc2c(=O)n(Cc3ccco3)c(SCC(=O)N3CCCC3)nc2c1 | nt | nt | -1 | nt | i | nt | nt | nt | nt | nt | nt | nt
Cc1cc(=S)[nH]c2ccccc12 | i | i | 5.8* | i | i | 0 | 0.0084 | 0.015* | 0.029 | 0.015* | ? | 0.015*
O=C(CN1CCN(C(=O)CCC(=O)N2CCC(c3ccccc3)=N2)CC1)Nc1ccc(F)cc1 | nt | nt | nt | nt | i | nt | nt | nt | nt | nt | nt | nt
CC(=O)Nc1ccc(S(=O)(=O)N2CCN(C(C)CCc3ccccc3)CC2)cc1 (stereo not given) | i | i | nt | i | i | -13 | 0.016 | 0.0049 | 0.021* | 0.0076 | 0.014 | 0.01
S=C(N/N=C/c1ccc2ncccc2c1)Nc1ccccc1 | i | i | 6.5* | i | i | -8 | 0.017 | 0.021* | 0.029 | 0.011* | 0.019 | 0.014*
COc1ccc(NC(=O)CSc2nc(C)cs2)c([N+](=O)[O-])c1 | nt | nt | nt | nt | i | nt | nt | nt | nt | nt | nt | nt
SMILES | KCNQ1 block | KCNQ1 act | Cl transport mod | KCNK9 block | KCNK3 block | hERG rescue | KCC2 sec1 | KCC2 bumet counter | KCC2 sec2 | HEK293 Tl flux | KCC2 retest ouab | HEK293 Tl flux2
N#C/C(=C(/O)CCl)c1nc(-c2ccccc2)cs1 | i | i | -1.2 | i | i | -14 | nt | nt | nt | nt | nt | nt
COc1ccc(NS(=O)(=O)c2ccc(O)c(C(=O)OCC(=O)NC(C)C3CC4CCC3C4)c2)cc1 (stereo not given) | i | i | -0.56 | i | i | -9 | nt | nt | nt | nt | nt | nt
Cc1nonc1NC(=O)CSc1ccc(-c2ccccc2)nn1 | i | i | -8* | i | i | -13 | 0.0075 | 0.0053 | 0.022* | 0.0066 | ? | 0.01
CCOc1cc(CNCCc2ccc(S(N)(=O)=O)cc2)cc(Cl)c1OCc1ccccc1 | i | i | nt | i | i | -22 | ? | 0.0046 | 0.031 | 0.0081 | 0.017 | 0.011
O=C(NC(=S)Nc1ccc(CN2CCOCC2)cc1)c1ccc([N+](=O)[O-])cc1 | i | i | 4.6* | i | i | -12 | 0.0072 | 0.0097* | 0.035 | 0.012* | 0.022 | 0.013*
Cc1ccc(S(=O)(=O)N(CC(=O)NCCSCc2ccco2)c2ccc(F)cc2)cc1 | i | i | -4.3* | i | nt | -17 | 0.0059 | 0.0051 | 0.028 | 0.006 | 0.016* | 0.0097
c1ccc(CCn2nnnc2CN2CCCc3ccccc32)cc1 | i | i | 0.31 | i | i | -7 | nt | nt | nt | nt | nt | nt
